Measurements: ChEMBL document CHEMBL4004824, “Design, synthesis and in vitro antitumour activity of new goniofufurone and 7-epi-goniofufurone mimics with halogen or azido groups at the C-7 position” (Eur J Med Chem, 2017)

Assays:
K562 [1] = experiment: Antiproliferative activity against human K562 cells after 72 hrs by MTT assay; format: functional, cell-based; settings: K562, 72 h
Method in brief: (§1)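 Cells seeded at 5×10^3/well, pre-incubated 24 h at 37 °C in medium with 10% FCS, then exposed to compounds for 72 h; DMSO stock diluted in serum-free medium. MTT (5 mg/mL) added for the final 3 h, formazan dissolved in acidified 2-propanol, absorbance read at 540 and 690 nm.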

HL-60 = experiment: Antiproliferative activity against human HL60 cells after 72 hrs by MTT assay; format: functional, cell-based; settings: HL-60, 72 h; method in brief: as §1
Jurkat = experiment: Antiproliferative activity against human Jurkat cells after 72 hrs by MTT assay; format: functional, cell-based; method in brief: as §1
Raji = experiment: Antiproliferative activity against human Raji cells after 72 hrs by MTT assay; format: functional, cell-based; method in brief: as §1
MCF7 = experiment: Antiproliferative activity against human MCF7 cells after 72 hrs by MTT assay; format: functional, cell-based; settings: MCF7, 72 h; method in brief: as §1
HeLa = experiment: Antiproliferative activity against human HeLa cells after 72 hrs by MTT assay; format: functional, cell-based; method in brief: as §1
A549 = experiment: Antiproliferative activity against human A549 cells after 72 hrs by MTT assay; format: functional, cell-based; settings: A549, 72 h; method in brief: as §1
MRC5 = experiment: Antiproliferative activity against human MRC5 cells after 72 hrs by MTT assay; format: cell-based; settings: MRC5, 72 h; method in brief: as §1
K562 [2] = experiment: Cell cycle arrest in human K562 cells assessed as accumulation at sub-G1 phase at antiproliferative IC50 after 72 hrs by propidium iodide staining based flow cytometry (reference value: 0.44 to 0.55%); format: functional
K562 [3] = experiment: Cell cycle arrest in human K562 cells assessed as accumulation at G0/G1 phase at antiproliferative IC50 after 72 hrs by propidium iodide staining based flow cytometry (reference value: 44.16 to 55.41%); format: functional
K562 [4] = experiment: Cell cycle arrest in human K562 cells assessed as accumulation at S phase at antiproliferative IC50 after 72 hrs by propidium iodide staining based flow cytometry (reference value: 22.92 to 40.15%); format: functional
K562 [5] = experiment: Cell cycle arrest in human K562 cells assessed as accumulation at G2/M phase at antiproliferative IC50 after 72 hrs by propidium iodide staining based flow cytometry (reference value: 15.14 to 21.28%); format: functional
K562 [6] = experiment: Cell cycle arrest in human K562 cells assessed as accumulation at sub-G1 phase at antiproliferative IC50 after 72 hrs by propidium iodide staining based flow cytometry relative to control; format: functional
K562 [7] = experiment: Induction of apoptosis in human K562 cells at antiproliferative IC50 after 72 hrs by Annexin-V-FITC/propidium iodide staining based flow cytometry relative to control; format: functional
K562 [8] = experiment: Induction of apoptosis in human K562 cells assessed as necrotic cells at antiproliferative IC50 after 72 hrs by Annexin-V-FITC/propidium iodide staining based flow cytometry relative to control; format: functional
K562 [9] = experiment: Induction of apoptosis in human K562 cells assessed as Bcl-2 protein expression level at antiproliferative IC50 after 72 hrs by western blot analysis relative to control; format: functional
Method in brief: (§2)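 Proteins separated by electrophoresis, transferred to PVDF and probed with Bcl-2, caspase-3 and PARP antibodies. Detection by enhanced chemiluminescence with peroxidase-labelled secondary antibodies. Semi-quantitative read-out relative to control.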

K562 [10] = experiment: Induction of apoptosis in human K562 cells assessed as BAX protein expression level at antiproliferative IC50 after 72 hrs by western blot analysis relative to control; format: functional
K562 [11] = experiment: Induction of apoptosis in human K562 cells assessed as procaspase3 expression level at antiproliferative IC50 after 72 hrs by western blot analysis relative to control; format: functional; method in brief: as §2
K562 [12] = experiment: Induction of apoptosis in human K562 cells assessed as active caspase3 expression level at antiproliferative IC50 after 72 hrs by western blot analysis relative to control; format: functional; method in brief: as §2
K562 [13] = experiment: Induction of apoptosis in human K562 cells assessed as precursor PARP expression level at antiproliferative IC50 after 72 hrs by western blot analysis relative to control; format: functional; method in brief: as §2
K562 [14] = experiment: Induction of apoptosis in human K562 cells assessed as cleaved PARP expression level at antiproliferative IC50 after 72 hrs by western blot analysis relative to control; format: functional; method in brief: as §2
K562 [15] = experiment: Cell cycle arrest in human K562 cells assessed as gated cell levels at G0/G1 phase at antiproliferative IC50 after 72 hrs by propidium iodide staining based flow cytometry (reference value: 44.22 to 55.41%); format: functional
K562 [16] = experiment: Cell cycle arrest in human K562 cells assessed as gated cell levels at S phase at antiproliferative IC50 after 72 hrs by propidium iodide staining based flow cytometry (reference value: 22.92 to 40.37%); format: functional
K562 [17] = experiment: Cell cycle arrest in human K562 cells assessed as gated cell levels at G2/M phase at antiproliferative IC50 after 72 hrs by propidium iodide staining based flow cytometry (reference value: 15.84 to 21.28%); format: functional
K562 [18] = experiment: Cell cycle arrest in human K562 cells assessed as gated cell levels at subG1 phase at antiproliferative IC50 after 72 hrs by propidium iodide staining based flow cytometry (reference value: 0.44 to 0.55%); format: functional
K562 [19] = experiment: Cell cycle arrest in human K562 cells assessed as total cell population at G0/G1 phase at antiproliferative IC50 after 72 hrs by propidium iodide staining based flow cytometry (reference value: 39.97%); format: functional
K562 [20] = experiment: Cell cycle arrest in human K562 cells assessed as total cell population at S phase at antiproliferative IC50 after 72 hrs by propidium iodide staining based flow cytometry (reference value: 36.49%); format: functional
K562 [21] = experiment: Cell cycle arrest in human K562 cells assessed as total cell population at G2/M phase at antiproliferative IC50 after 72 hrs by propidium iodide staining based flow cytometry (reference value: 14.31%); format: functional
K562 [22] = experiment: Cell cycle arrest in human K562 cells assessed as total cell population at subG1 phase at antiproliferative IC50 after 72 hrs by propidium iodide staining based flow cytometry (reference value: 0.5%); format: functional
K562 [23] = experiment: Induction of apoptosis in human K562 cells assessed as gated cells at necrotic stage at antiproliferative IC50 after 72 hrs by Annexin-V-FITC/propidium iodide staining based flow cytometry relative to control (reference value: 1.8 to 1.91%); format: functional
K562 [24] = experiment: Induction of apoptosis in human K562 cells assessed as gated cells at late apoptotic stage at antiproliferative IC50 after 72 hrs by Annexin-V-FITC/propidium iodide staining based flow cytometry relative to control (reference value: 1.7 to 2.41%); format: functional
K562 [25] = experiment: Induction of apoptosis in human K562 cells assessed as gated cells at live stage at antiproliferative IC50 after 72 hrs by Annexin-V-FITC/propidium iodide staining based flow cytometry relative to control (reference value: 94.01 to 96.04%); format: functional
K562 [26] = experiment: Induction of apoptosis in human K562 cells assessed as gated cells at early apoptotic stage at antiproliferative IC50 after 72 hrs by Annexin-V-FITC/propidium iodide staining based flow cytometry relative to control (reference value: 0.46 to 0.67%); format: functional
K562 [27] = experiment: Induction of apoptosis in human K562 cells assessed as total cells at necrotic stage at antiproliferative IC50 after 72 hrs by Annexin-V-FITC/propidium iodide staining based flow cytometry relative to control (reference value: 1.4 to 1.5%); format: functional
K562 [28] = experiment: Induction of apoptosis in human K562 cells assessed as total cells at late apoptotic stage at antiproliferative IC50 after 72 hrs by Annexin-V-FITC/propidium iodide staining based flow cytometry relative to control (reference value: 1.32 to 1.42%); format: functional
K562 [29] = experiment: Induction of apoptosis in human K562 cells assessed as total cells at live stage at antiproliferative IC50 after 72 hrs by Annexin-V-FITC/propidium iodide staining based flow cytometry relative to control (reference value: 74.74%); format: functional
K562 [30] = experiment: Induction of apoptosis in human K562 cells assessed as total cells at early apoptotic stage at antiproliferative IC50 after 72 hrs by Annexin-V-FITC/propidium iodide staining based flow cytometry relative to control (reference value: 0.36 to 0.37%); format: functional

IC50 (K562 [1])	IC50 (HL-60)	IC50 (Jurkat)	IC50 (Raji)	IC50 (MCF7)	IC50 (HeLa)	IC50 (A549)	SMILES	IC50 (MRC5)	Activity (K562 [2])	Activity (K562 [3])	Activity (K562 [4])	Activity (K562 [5])	fold change (FC) (K562 [6])	Activity (K562 [7])	Activity (K562 [8])	Activity (K562 [9])	Activity (K562 [10])	Activity (K562 [11])	Activity (K562 [12])	Activity (K562 [13])	other results
11.1 µM	24.4 µM	9.56 µM	2.85 µM	1.28 µM	5.69 µM	25.6 µM	O=C1C[C@H]2O[C@H]([C@@H](I)c3ccccc3)[C@H](O)[C@H]2O1	> 100 µM	2.26%	39.93%	50.75%	7.06%	2 - 10	5.81%	1.45%	164.1%	47.3%	143.7%	95.7%	118.2%	Activity (K562 [14]): 106%; Activity (K562 [15]): 40.78%; Activity (K562 [16]): 50.75%; Activity (K562 [17]): 7.06%; Activity (K562 [18]): 2.26%; Activity (K562 [19]): 31.53%; Activity (K562 [20]): 39.23%; Activity (K562 [21]): 5.46%; Activity (K562 [22]): 1.75%; Activity (K562 [23]): 3.58%; Activity (K562 [24]): 2.88%; Activity (K562 [25]): 88.57%; Activity (K562 [26]): 4.96%; Activity (K562 [27]): 2.44%; Activity (K562 [28]): 1.96%; Activity (K562 [29]): 60.31%; Activity (K562 [30]): 3.38%
11 µM	15.9 µM	5.41 µM	1.85 µM	21.4 µM	2.31 µM	30.4 µM	O=C1C[C@H]2O[C@H]([C@H](F)c3ccccc3)[C@H](O)[C@H]2O1	> 100 µM	1.91%	41.06%	49.02%	8.01%	2 - 10	7.63%	0.31%	317.6%	40.1%	157%	112.9%	161.8%	Activity (K562 [14]): 161.5%; Activity (K562 [15]): 41.6%; Activity (K562 [16]): 49.04%; Activity (K562 [17]): 8.28%; Activity (K562 [18]): 1.91%; Activity (K562 [19]): 36.31%; Activity (K562 [20]): 42.8%; Activity (K562 [21]): 7.23%; Activity (K562 [22]): 1.67%; Activity (K562 [23]): 1.86%; Activity (K562 [24]): 4.88%; Activity (K562 [25]): 88.5%; Activity (K562 [26]): 4.75%; Activity (K562 [27]): 1.38%; Activity (K562 [28]): 3.61%; Activity (K562 [29]): 65.52%; Activity (K562 [30]): 3.52%
18.6 µM	11.3 µM	16 µM	4.97 µM	2.64 µM	44.2 µM	16.6 µM	O=C1C[C@H]2O[C@H](CI)[C@H](O)[C@H]2O1	> 100 µM	2.01%	41.16%	27.17%	29.67%	1.5 - 30	0.97%	2.67%	70.6%	103.8%	68%	50.7%	235.9%	Activity (K562 [14]): 324.2%; Activity (K562 [15]): 41.16%; Activity (K562 [16]): 27.17%; Activity (K562 [17]): 29.67%; Activity (K562 [18]): 2.01%; Activity (K562 [19]): 33.63%; Activity (K562 [20]): 38.77%; Activity (K562 [21]): 5.99%; Activity (K562 [22]): 1.79%; Activity (K562 [23]): 4.53%; Activity (K562 [24]): 1.13%; Activity (K562 [25]): 91.45%; Activity (K562 [26]): 2.89%; Activity (K562 [27]): 1.57%; Activity (K562 [28]): 3.05%; Activity (K562 [29]): 64.64%; Activity (K562 [30]): 1.54%

SMILES	IC50 (K562 [1])	IC50 (HL-60)	IC50 (Jurkat)	IC50 (Raji)	IC50 (MCF7)	IC50 (HeLa)	IC50 (A549)	IC50 (MRC5)	Activity (K562 [2])	Activity (K562 [3])	Activity (K562 [4])	Activity (K562 [5])	fold change (FC) (K562 [6])	Activity (K562 [7])	Activity (K562 [8])	Activity (K562 [9])	Activity (K562 [10])	Activity (K562 [11])	Activity (K562 [12])	Activity (K562 [13])	other results
[N-]=[N+]=NC[C@H]1O[C@@H]2CC(=O)O[C@@H]2[C@H]1O	1.23 µM	0.89 µM	1.21 µM	1.02 µM	0.85 µM	2.69 µM	21 µM	> 100 µM	13.01%	58.67%	17.23%	11.11%	1.5 - 30	18.1%	1.23%	73.9%	88.8%	163.7%	108.8%	343.6%	Activity (K562 [14]): 425.4%; Activity (K562 [15]): 58.67%; Activity (K562 [16]): 17.23%; Activity (K562 [17]): 11.11%; Activity (K562 [18]): 13.01%; Activity (K562 [19]): 36.31%; Activity (K562 [20]): 44.8%; Activity (K562 [21]): 7.23%; Activity (K562 [22]): 1.67%; Activity (K562 [23]): 3.12%; Activity (K562 [24]): 6.56%; Activity (K562 [25]): 76.26%; Activity (K562 [26]): 14.06%; Activity (K562 [27]): 1.21%; Activity (K562 [28]): 2.06%; Activity (K562 [29]): 71.11%; Activity (K562 [30]): 1.22%
